Active and inactive are the calls of the source. The rule behind the calls is not given here.
Experiments:
MDA-MB-231 = assay: Antiproliferative activity against human MDA-MB-231 cells after 72 hrs by CCK8 assay; assay type: functional, cell-based; settings: MDA-MB-231, 72 h
Method in brief: (§1)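 CCK-8 proliferation assay with CA-4 as positive control. IC50 is the concentration giving 50% inhibition of proliferation. Mean ± SEM from three independent experiments.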

CT26 = assay: Antiproliferative activity against mouse CT26 cells after 72 hrs by CCK8 assay; assay type: functional, cell-based; settings: CT26, 72 h; method in brief: as §1
MCF7 = assay: Antiproliferative activity against human MCF7 cells after 72 hrs by CCK8 assay; assay type: functional, cell-based; settings: MCF7, 72 h; method in brief: as §1
SK-OV-3 [1] = assay: Cell cycle arrest in human SKOV3 cells assessed as accumulation at G0/G1 phase at 80 nM after 24 hrs by propidium iodide staining based flow cytometry (reference value: 67.79%); assay type: functional
Method in brief: (§2)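 SK-OV-3 cells exposed to 40, 80 or 160 nM for 24 h, with untreated cells as control. Stained with PI and analysed by flow cytometry for phase distribution. Mean ± SEM of three independent experiments; t-test against control.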

SK-OV-3 [2] = assay: Cell cycle arrest in human SKOV3 cells assessed as accumulation at S phase at 80 nM after 24 hrs by propidium iodide staining based flow cytometry (reference value: 18.09%); assay type: functional; method in brief: as §2
SK-OV-3 [3] = assay: Cell cycle arrest in human SKOV3 cells assessed as accumulation at G2/M phase at 80 nM after 24 hrs by propidium iodide staining based flow cytometry (reference value: 24.99%); assay type: functional; method in brief: as §2
SK-OV-3 [4] = assay: Induction of apoptosis in human SKOV3 cells assessed as live cells at 40 nM after 48 hrs by Annexin-V-FITC/propidium iodide staining based flow cytometry (reference value: 94.43%); assay type: functional
SK-OV-3 [5] = assay: Induction of apoptosis in human SKOV3 cells assessed as early apoptotic cells at 40 nM after 48 hrs by Annexin-V-FITC/propidium iodide staining based flow cytometry (reference value: 0.97%); assay type: functional
SK-OV-3 [6] = assay: Induction of apoptosis in human SKOV3 cells assessed as necrotic cells at 40 nM after 48 hrs by Annexin-V-FITC/propidium iodide staining based flow cytometry (reference value: 0.67%); assay type: functional
SK-OV-3 [7] = assay: Induction of apoptosis in human SKOV3 cells assessed as late apoptotic cells at 80 nM after 48 hrs by Annexin-V-FITC/propidium iodide staining based flow cytometry (reference value: 3.93%); assay type: functional
SK-OV-3 [8] = assay: Induction of apoptosis in human SKOV3 cells assessed as necrotic cells at 80 nM after 48 hrs by Annexin-V-FITC/propidium iodide staining based flow cytometry (reference value: 0.67%); assay type: functional
SK-OV-3 [9] = assay: Induction of apoptosis in human SKOV3 cells assessed as early apoptotic cells at 160 nM after 48 hrs by Annexin-V-FITC/propidium iodide staining based flow cytometry (reference value: 0.97%); assay type: functional
SK-OV-3 [10] = assay: Induction of apoptosis in human SKOV3 cells assessed as late apoptotic cells at 160 nM after 48 hrs by Annexin-V-FITC/propidium iodide staining based flow cytometry (reference value: 3.93%); assay type: functional
SK-OV-3 [11] = assay: Antimigratory activity against human SKOV3 cells assessed as wound closure at 80 nM after 24 hrs by microscopy based scratch wound assay (reference value: 79.5 +/- 2.8%); assay type: functional
SK-OV-3 [12] = assay: Antimigratory activity against human SKOV3 cells assessed as number of migrated cells at 100 nM after 24 hrs by crystal violet staining based transwell migration assay (reference value: 49.3 to 50.7); assay type: functional
Bos taurus [13] = organism: Bos taurus; assay: Inhibition of bovine MAP-rich tubulin polymerization at 10 uM measured every 1 min for 30 mins relative to control
Method in brief: (§3)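 Purified tubulin polymerization followed at 37 °C by absorbance at 340 nm, read every 1 min for 30 min. Test concentrations 2.5, 10 and 40 µM. CA-4 at 10 µM served as positive control and DMSO (1%, v/v) as vehicle. Polymerization is expressed relative to the vehicle group.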

Bos taurus [14] = organism: Bos taurus; assay: Inhibition of bovine MAP-rich tubulin polymerization at 40 uM measured every 1 min for 30 mins relative to control; method in brief: as §3
SK-OV-3 [15] = assay: Inhibition of tubulin assembly in human SKOV3 cells assessed as disorganized spindle formation at 10 to 1000 nM after 24 hrs by DAPI staining based immunofluorescence microscopic method; assay type: functional, cell-based
Method in brief: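 SK-OV-3 cells exposed to DMSO or 10, 100 or 1000 nM for 24 h. Fixed in methanol, stained with FITC anti-β-tubulin antibody, counterstained with DAPI, and imaged by confocal microscopy.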

Mus musculus [16] = assay: Area under the first moment curve (0 to 24 hrs) in C57 mouse at 50 mg/kg, ip administered as single dose by LC-MS/MS analysis; assay type: ADME, organism-based; settings: in vivo
Method in brief: (§4)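 Male C57 mice, one intraperitoneal dose. Blood drawn from submaxillary vein at 0, 5, 15, 30 min and 1, 2, 4, 8, 12, 24 h. Plasma measured by LC/MS/MS in MRM mode with CA-4 as internal standard. Calibration by weighted linear regression over 0.01–500 ng/mL. Parameters obtained by non-compartmental analysis.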

[17] = Terminal half life in C57 mouse at 50 mg/kg, ip administered as single dose by LC-MS/MS analysis; assay type: ADME, organism-based; settings: in vivo, read-out: beta t1/2 (converted); method in brief: as §4
[18] = Elimination rate constant in C57 mouse at 50 mg/kg, ip administered as single dose by LC-MS/MS analysis; assay type: ADME, organism-based; settings: in vivo; method in brief: as §4
[19] = Cmax in C57 mouse at 50 mg/kg, ip administered as single dose by LC-MS/MS analysis; assay type: ADME, organism-based; set-up: dose 50 mg/kg, route intraperitoneal; settings: in vivo; method in brief: as §4
[20] = AUC (0 to 24 hrs) in C57 mouse at 50 mg/kg, ip administered as single dose by LC-MS/MS analysis; assay type: ADME, organism-based; set-up: dose 50 mg/kg, time < 24 hr, route intraperitoneal; settings: in vivo; method in brief: as §4
SK-OV-3 [21] = assay: Antitumor activity against human SKOV3 cells xenografted in Balb/c mouse assessed as reduction in tumor growth at 50 mg/kg, ip administered every two days for three times measured every 3 to 4 days relative to control; assay type: functional; set-up: scale not given: the % may be the effect or the level left
Method in brief: (§5)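 Six-week-old Balb/c nude mice given subcutaneous SK-OV-3 cells in the back. Randomised into three groups at about 200 mm3 tumour size. Dosed 50 mg/kg intraperitoneally in 5% DMSO/olive oil every two days, three times; vehicle group as control. Tumour volume and body weight tracked; six animals per group, mean ± SEM, t-test.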

Mus musculus [22] = assay: Toxicity in Balb/c mouse xenografted with human SKOV3 cells assessed as body weight loss at 50 mg/kg, ip administered every two days for three times measured during compound dosing; assay type: organism-based; settings: in vivo; method in brief: as §5
Mus musculus [23] = assay: Toxicity in Balb/c mouse xenografted with human SKOV3 cells assessed as pathological changes in liver at 50 mg/kg, ip administered every two days for three times by hematoxylin and eosin staining based assay; assay type: organism-based; settings: in vivo
Method in brief: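 In SK-OV-3 xenografted Balb/c nude mice dosed 50 mg/kg intraperitoneally in 5% DMSO/olive oil every two days, three times, organs were collected and examined after H&E staining.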

Mus musculus [24] = assay: Toxicity in Balb/c mouse xenografted with human SKOV3 cells assessed as pathological changes in spleen at 50 mg/kg, ip administered every two days for three times by hematoxylin and eosin staining based assay; assay type: organism-based; settings: in vivo
Method in brief: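 Six-week-old Balb/c nude mice received subcutaneous SK-OV-3 cells in the back. At ~200 mm3 tumour size they were randomized to vehicle or drug groups, six per group. Drug was given in 5% (v/v) DMSO/olive oil, intraperitoneally, every two days for three doses. Heart, liver, spleen, lung and kidney were collected and examined by H&E staining.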

**Q.** Which IC50 (MDA-MB-231) does the source give for `CCOc1ccc(-c2cn(C)nc2-c2cc(OC)c(OC)c(OC)c2)cc1` here?
**A.** 31 nM

**Q.** And the IC50 (CT26)?
**A.** 58 nM

**Q.** What about the IC50 (MCF7) of the same molecule?
**A.** 35.4 nM

**Q.** And the Activity (SK-OV-3 [1])?
**A.** 41.2%

**Q.** What about the Activity (SK-OV-3 [2]) of the same molecule?
**A.** 24.15%

**Q.** And the Activity (SK-OV-3 [3])?
**A.** 34.65%

**Q.** What about the Activity (SK-OV-3 [4]) of the same molecule?
**A.** 91.03%

**Q.** And the Activity (SK-OV-3 [5])?
**A.** 1.35%

**Q.** And the Activity (SK-OV-3 [6])?
**A.** 0.97%

**Q.** And the Activity (SK-OV-3 [7])?
**A.** 18.67%

**Q.** And the Activity (SK-OV-3 [8])?
**A.** 2.72%

**Q.** And the Activity (SK-OV-3 [9])?
**A.** 9.46%

**Q.** And the Activity (SK-OV-3 [10])?
**A.** 47.36%

**Q.** And the Activity (SK-OV-3 [11])?
**A.** 44.3%

**Q.** What about the Activity (SK-OV-3 [12]) of the same molecule?
**A.** 18.3

**Q.** What about the inhibition (Bos taurus [13]) of the same molecule?
**A.** 60.4%

**Q.** And the inhibition (Bos taurus [14])?
**A.** 85.3%

**Q.** What about the inhibition (SK-OV-3 [15]) of the same molecule?
**A.** Active

**Q.** And the AUMC (Mus musculus [16])?
**A.** 1498 hr.hr.ng/ml

**Q.** And the half-life [17]?
**A.** 1.67 h

**Q.** What about the k el [18] of the same molecule?
**A.** 0.000117 s⁻¹

**Q.** And the Cmax [19]?
**A.** 882 ng/mL

**Q.** And the AUC(0-t) at 24 h [20]?
**A.** 1140 ng·h/mL

**Q.** And the Activity (SK-OV-3 [21])?
**A.** 62.8%

**Q.** What about the Activity (Mus musculus [22]) of the same molecule?
**A.** Non-Toxic

**Q.** What about the Activity (Mus musculus [23]) of the same molecule?
**A.** Non-Toxic

**Q.** And the Activity (Mus musculus [24])?
**A.** Non-Toxic

Reference: ChEMBL document CHEMBL4270544, “Design, synthesis and biological evaluation of a novel tubulin inhibitor 7a3 targeting the colchicine binding site” (Eur J Med Chem, 2018)
